# Columns and labels:
# Canis familiaris = organism: Canis familiaris; test: Effect on methemoglobin formation in canine venous blood containing heparin; assay type: functional, Canis lupus familiaris
# Rattus norvegicus [1] = test: Total radioactivity in tissues of male sd rats dosed orally with H-labeled compound at 21 mg/kg after 48 hr in liver; assay type: functional; settings: route oral
# How it was run: (§1)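 Male Sprague-Dawley rats received ³H-labelled drug (phenoxy ring, 3.96 μCi/mg) in PEG-400 by gavage at 21 mg/kg. Animals were killed at 5, 15, 30 min and at 1, 2, 4, 24 and 48 h. Homogenates were pooled per group, and total radioactivity was measured as the mean of duplicate combustions, in μg equiv/g. Two or three rats were used per point, except one rat at 24 and 48 h.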
# [2] = target: T1, Polyunsaturated fatty acid 5-lipoxygenase (Rattus norvegicus, UniProt P12527); test: Tested for its inhibitory activity against arachidonic acid in rat 5-lipoxygenase.
# T1 sequence (P12527 whole entry): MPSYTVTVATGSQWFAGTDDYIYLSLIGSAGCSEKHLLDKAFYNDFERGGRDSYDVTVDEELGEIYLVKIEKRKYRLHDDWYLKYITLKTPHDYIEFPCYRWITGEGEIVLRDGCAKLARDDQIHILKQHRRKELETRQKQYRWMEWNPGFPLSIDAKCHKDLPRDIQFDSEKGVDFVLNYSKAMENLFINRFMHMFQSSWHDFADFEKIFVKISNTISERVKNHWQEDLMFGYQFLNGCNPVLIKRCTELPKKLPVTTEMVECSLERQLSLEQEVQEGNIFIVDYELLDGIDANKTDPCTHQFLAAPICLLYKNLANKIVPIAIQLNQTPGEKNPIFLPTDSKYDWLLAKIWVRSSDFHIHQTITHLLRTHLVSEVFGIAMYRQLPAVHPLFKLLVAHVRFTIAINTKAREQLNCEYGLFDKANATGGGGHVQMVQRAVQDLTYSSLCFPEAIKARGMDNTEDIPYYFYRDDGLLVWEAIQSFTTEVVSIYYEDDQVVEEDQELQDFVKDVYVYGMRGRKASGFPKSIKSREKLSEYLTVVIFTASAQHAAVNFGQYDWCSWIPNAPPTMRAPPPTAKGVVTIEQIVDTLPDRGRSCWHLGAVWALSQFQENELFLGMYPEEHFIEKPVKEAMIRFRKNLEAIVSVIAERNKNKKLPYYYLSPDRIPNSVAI
# How it was run: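 10000g supernatant from rat PMN leukocytes incubated 10 min with [14C]arachidonic acid. 5-Lipoxygenase activity taken as percentage conversion to 5-HETE plus 5,12-diHETEs.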
# Rattus norvegicus [3] = test: Total radioactivity in tissues of male sd rats dosed orally with H-labeled compound at 21 mg/kg after 5 min in kidney; assay type: functional; settings: route oral; how it was run: as §1
# Rattus norvegicus [4] = test: Total radioactivity in tissues of male sd rats dosed intravenously with H-labeled compound at 21 mg/kg after 1 hr in kidney; assay type: functional; settings: route intravenous
# How it was run: (§2)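 Male Sprague-Dawley rats given ³H compound iv via femoral vein in PEG-400, 21 mg/kg, 3.96 μCi/mg. Killed at 2, 10, 30 min, 1, 2 and 4 h. Total radioactivity measured by combustion of composited tissue homogenates, in duplicate. Two or three rats per time point, one at 10 and 30 min.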
# Rattus norvegicus [5] = test: Total radioactivity in tissues of male sd rats dosed intravenously with H-labeled compound at 21 mg/kg after 4 hr in kidney; assay type: functional; settings: route intravenous; how it was run: as §2
# Rattus norvegicus [6] = test: Total radioactivity in tissues of male sd rats dosed intravenously with H-labeled compound at 21 mg/kg after 2 hr in plasma; assay type: functional; settings: route intravenous
# Rattus norvegicus [7] = test: Total radioactivity in tissues of male sd rats dosed orally with H-labeled compound at 21 mg/kg after 30 min in liver; assay type: functional; settings: route oral; how it was run: as §1
# Rattus norvegicus [8] = test: Total radioactivity in tissues of male sd rats dosed intravenously with H-labeled compound at 21 mg/kg after 1 hr in lung; assay type: functional; settings: route intravenous; how it was run: as §2
# Rattus norvegicus [9] = organism: Rattus norvegicus; test: Effective dose against antigen induced dyspnea in hyperactive inbred rat at a dose of […]; assay type: functional
# Rattus norvegicus [10] = test: Total radioactivity in tissues of male sd rats dosed orally with H-labeled compound at 21 mg/kg after 30 min in lung; assay type: functional; settings: route oral; how it was run: as §1
# Rattus norvegicus [11] = test: Total radioactivity in tissues of male sd rats dosed orally with H-labeled compound at 21 mg/kg after 15 min in plasma; assay type: functional; settings: route oral; how it was run: as §1
# Rattus norvegicus [12] = test: Total radioactivity in tissues of male sd rats dosed orally with H-labeled compound at 21 mg/kg after 24 hr r in liver; assay type: functional; settings: route oral; how it was run: as §1
# [13] = target: Arachidonate 5-lipoxygenase (Homo sapiens); test: Inhibitory activity of LTB4 production in human PMN
# Rattus norvegicus [14] = test: Total radioactivity in tissues of male sd rats dosed orally with H-labeled compound at 21 mg/kg after 5 min in lung; assay type: functional; settings: route oral; how it was run: as §1
# Rattus norvegicus [15] = test: Total radioactivity in tissues of male sd rats dosed intravenously with H-labeled compound at 21 mg/kg after 10 min in liver; assay type: functional; settings: route intravenous; how it was run: as §2
# Rattus norvegicus [16] = test: Percentage inhibition against antigen induced dyspnea in hyperactive inbred rat at a dose of 0.05 mg/kg; assay type: functional
# How it was run: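 Inbred hyperreactive rats, six per group, dosed po 2 h before aerosol ovalbumin challenge, with drug suspension or vehicle (0.4% Methocel/0.5% Tween 80, 10 mL/kg). Methysergide 3 mg/kg iv given 5 min before antigen. Dyspnea duration recorded by pneumotachograph. % inhibition of duration is relative to vehicle controls. Student's t test used; ED50 from linear regression.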
# [17] = Peak concentration of drug in rat plasma after oral dosing at 20 mg/kg. Concentration of parent compound was measured before (free) and after (total) beta-glucuronidase treatment; total 0.5 uM; assay type: ADME, organism-based; design: dose 20 mg/kg, route oral; settings: read-out: Plasma level
# Rattus norvegicus [18] = test: Total radioactivity in tissues of male sd rats dosed intravenously with H-labeled compound at 21 mg/kg after 2 hr in liver; assay type: functional; settings: route intravenous; how it was run: as §2
# Rattus norvegicus [19] = test: Total radioactivity in tissues of male sd rats dosed orally with H-labeled compound at 21 mg/kg after 15 min in kidney; assay type: functional; settings: route oral; how it was run: as §1
# Rattus norvegicus [20] = test: Total radioactivity in tissues of male sd rats dosed orally with H-labeled compound at 21 mg/kg after 1 hr in kidney; assay type: functional; settings: route oral; how it was run: as §1
# Rattus norvegicus [21] = test: Total radioactivity in tissues of male sd rats dosed orally with H-labeled compound at 21 mg/kg after 4 hr in liver; assay type: functional; settings: route oral; how it was run: as §1
# Rattus norvegicus [22] = test: Total radioactivity in tissues of male sd rats dosed orally with H-labeled compound at 21 mg/kg after 48 hr in lung; assay type: functional; settings: route oral; how it was run: as §1
# Rattus norvegicus [23] = test: Total radioactivity in tissues of male sd rats dosed orally with H-labeled compound at 21 mg/kg after 15 min in lung; assay type: functional; settings: route oral; how it was run: as §1
# Rattus norvegicus [24] = test: Total radioactivity in tissues of male sd rats dosed intravenously with H-labeled compound at 21 mg/kg after 2 hr in kidney; assay type: functional; settings: route intravenous; how it was run: as §2
smiles,measurement,setting,value
Oc1cc2c(cc1CCCOc1ccccc1)OC(CCc1ccccc1)C2 (stereo not given),Formation,Canis familiaris,4%
same,Total radioactivity,Rattus norvegicus [1],0.11 ug equiv g-1
same,IC50,[2],0.023 µM
same,Total radioactivity,Rattus norvegicus [3],9.12 ug equiv g-1
same,Total radioactivity,Rattus norvegicus [4],11.78 ug equiv g-1
same,Total radioactivity,Rattus norvegicus [5],2.82 ug equiv g-1
same,Total radioactivity,Rattus norvegicus [6],0.88 ug equiv g-1
same,Total radioactivity,Rattus norvegicus [7],3.92 ug equiv g-1
same,Total radioactivity,Rattus norvegicus [8],40.77 ug equiv g-1
same,ED50 at […],Rattus norvegicus [9],0.06 mg/kg
same,Total radioactivity,Rattus norvegicus [10],4.11 ug equiv g-1
same,Total radioactivity,Rattus norvegicus [11],1.08 ug equiv g-1
same,Total radioactivity,Rattus norvegicus [12],0.68 ug equiv g-1
same,IC50,[13],0.006 µM
same,Total radioactivity,Rattus norvegicus [14],473.13 ug equiv g-1
same,Total radioactivity,Rattus norvegicus [15],143.94 ug equiv g-1
same,inhibition in vivo at 0.05 mg/kg,Rattus norvegicus [16],50%
same,Cmax,[17],0.3 µM
same,Total radioactivity,Rattus norvegicus [18],3.31 ug equiv g-1
same,Total radioactivity,Rattus norvegicus [19],5.5 ug equiv g-1
same,Total radioactivity,Rattus norvegicus [20],1.62 ug equiv g-1
same,Total radioactivity,Rattus norvegicus [21],13.77 ug equiv g-1
same,Total radioactivity,Rattus norvegicus [22],0.09 ug equiv g-1
same,Total radioactivity,Rattus norvegicus [23],190.97 ug equiv g-1
same,Total radioactivity,Rattus norvegicus [24],1.24 ug equiv g-1

# — ChEMBL document CHEMBL1125428, “Development of 2,3-dihydro-6-(3-phenoxypropyl)-2-(2-phenylethyl)-5-benzofuranol (L-670,630) as a potent and orally active inhibitor of 5-lipoxygenase” (J Med Chem, 1992)
